For four molecules, Inhibition, ΔTm and IC50 results are on record in ChEMBL document CHEMBL1137037, “Pyrrolo[2,1-c][1,4]benzodiazepine-anthraquinone conjugates. Synthesis, DNA binding and cytotoxicity” (Bioorg Med Chem Lett, 2004).

Structures are written as SMILES.

The test system of assay [1] is HOP-62. The experiment in a line: Percent growth inhibition against human lung HOP-62 cell lines at the concentration of 10E-6. In kind it is functional.
The test system of assay [2] is Calf thymus DNA. The experiment in a line: Thermal denaturation of calf thymus DNA at 0 h at 37 degree C. In kind it is nucleic-acid assay. Conditions: Bos taurus. A digest of the protocol: (§1)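 Calf thymus DNA at 100 μM with ligand at 20 μM (1:5 [PBD]/[DNA] molar ratio), in 10 mM sodium phosphate plus 1 mM EDTA, pH 7.00 ± 0.01. Samples were incubated at 37 °C for 0 h or 18 h before thermal melting. The value is the induced ΔTm against DNA alone, whose Tm is the mean of 10 separate determinations.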

For assay [3], the system named is A549. The experiment in a line: Percent growth inhibition against human lung A-549 cell lines at the concentration of 10E-5. It counts as functional.
The test system of assay [4] is Calf thymus DNA. Put plainly: Thermal denaturation of calf thymus DNA at 18 hr at 37 degree C. In kind it is nucleic-acid assay. Conditions: Bos taurus. An outline of the steps: as §1
Assay [5] has as its system A549. The experiment in a line: Percent growth inhibition against human lung A-549 cell lines at the concentration of 10E-4. It counts as functional.
The subject of assay [6] is HT-29. Put plainly: Percent growth inhibition against human colon HT-29 cell lines at the concentration of 10E-5. It counts as functional.
Assay [7] has as its system HCT-15. The experiment in a line: Percent growth inhibition against human colon HCT-15 cell lines at the concentration of 10E-5. In kind it is functional.
The subject of assay [8] is SiHa. The experiment in a line: Percent growth inhibition against human cervix SiHa cell lines at the concentration of 10E-5. It counts as functional.
Assay [9] concerns HOP-62. The experiment in a line: Percent growth inhibition against human lung HOP-62 cell lines at the concentration of 10E-5. In kind it is functional.
Assay [10] has as its system SiHa. Put plainly: Percent growth inhibition against human cervix SiHa cell lines at the concentration of 10E-4. It counts as functional.
For assay [11], the system named is A549. Put plainly: Percent growth inhibition against human lung A-549 cell lines at the concentration of 10E-6. In kind it is functional.
Assay [12] has as its system HT-29. Put plainly: Percent growth inhibition against human colon HT-29 cell lines at the concentration of 10E-4. It counts as functional.
Assay [13] has as its system HCT-15. Put plainly: Percent growth inhibition against human colon HCT-15 cell lines at the concentration of 10E-6. In kind it is functional.
Assay [14] relates to SiHa. Put plainly: Percent growth inhibition against human cervix SiHa cell lines at the concentration of 10E-6. It counts as functional.
Assay [15] relates to HT-29. The experiment in a line: Percent growth Inhibition against human colon HT-29 cell lines at the concentration of 10E-6. It counts as functional.
The test system of assay [16] is Calf thymus DNA. Put plainly: Thermal denaturation of calf thymus DNA at 37 degree C. The following applies: Bos taurus. In kind it is nucleic-acid assay. A digest of the protocol:
as §1

In another assay the test system is L1210. The experiment in a line: In vitro cytotoxicity against mouse leukemia L1210 cell lines. It counts as functional, cell-based.

Usually Inhibition stands for the change of the read-out against control, counted positive when it falls. A lower Inhibition goes with a weak effect. As usually defined, the ΔTm is the change in melting temperature against a reference sample. `COc1cc2c(cc1OCCCCC(=O)Nc1cccc3c1C(=O)c1ccccc1C3=O)N=C[C@@H]1CCCN1C2=O`: the Inhibition is given as 73% in the assay with HOP-62 [1]; 10% in the assay on A549 [3]; 93% with A549 [5]; 87% in the assay on HT-29 [6]; 82% in the assay with HCT-15 [7]; 49% with SiHa [8]. The Inhibition in the assay on HOP-62 [9] stood at 97%; with SiHa [10], 73%; in the assay with A549 [11], 56%; in the assay on HT-29 [12] it was 93%; in the assay on HCT-15 [13], 61%; in the assay on SiHa [14] it was 40%. Moreover, the Inhibition with HT-29 [15] is on record as 73%. Moreover, the ΔTm in the assay on Calf thymus DNA [2] came to 5.1 °C; with Calf thymus DNA [4] it was 5.2 °C.

Usually IC50 stands for the concentration that inhibits the measured activity by half. A higher IC50 goes with weaker potency. In the case of `O=C1c2c(O)ccc(O)c2C(=O)c2c(NCCNCCO)ccc(NCCNCCO)c21` [MITOXANTRONE], in the assay with Calf thymus DNA [16], the shift in melting temperature (ΔTm) came out at 15.9 °C. In addition, the IC50 with L1210 came out at 0.1 µM.

For `COc1cc2c(cc1O)N=C[C@@H]1CCCN1C2=O`, the ΔTm in the assay on Calf thymus DNA [2] is 0.3 °C.

For the molecule `COc1cc2c(cc1OCCCC(=O)Nc1cccc3c1C(=O)c1ccccc1C3=O)N=C[C@@H]1CCCN1C2=O`, the Inhibition came out at 74% in the assay with HOP-62 [1]; 27% in the assay with A549 [3]; 93% in the assay with A549 [5]; 86% in the assay on HT-29 [6]; 66% in the assay with HCT-15 [7]; 52% in the assay on SiHa [8]. For the same molecule, the Inhibition in the assay on HOP-62 [9] worked out at 90%; in the assay with SiHa [10] it was 57%; with A549 [11], 47%; in the assay on HT-29 [12] it was 93%; in the assay on HCT-15 [13], 59%; in the assay on SiHa [14], 41%. This molecule registered an Inhibition in the assay on HT-29 [15] of 68%. For the same molecule, the ΔTm was determined as 8.9 °C in the assay with Calf thymus DNA [2] and 9.1 °C in the assay with Calf thymus DNA [4].
